From ChEMBL document CHEMBL4689842, “EUbOPEN Chemogenomics Library wave 1” (2021)

Tested on: HEK-293T
Assay: Multiplex assay against HEK293T;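 for Population Tubulin-Different-Phenotype (%): share of the cells with healthy nuclei that show this phenotype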
Type: toxicity, cell-based
Details: human
Summary of the method: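 Compound was added to live cells that had been stained at seeding with Hoechst33342, BioTracker Green Microtubule Cytoskeleton Dye, MitoTracker Red and Annexin V Alexa Fluor 680, and imaging followed on a CQ1 microscope at 37°C and 5% CO2. CellPathfinder machine-learning gating divided cells into Hoechst high-intensity objects or normal cells, normal cells into healthy, pyknosed or fragmented nuclei, and pyknosed cells into mitotic or apoptotic. Tubulin, mitochondrial-mass and membrane-permeability phenotypes are per cents of healthy-nucleus cells.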

[1] = 12 h, 1 µM, compound concentration 1 uM, replicate 1
[2] = 12 h, 1 µM, compound concentration 1 uM, replicate 2
[3] = 12 h, 10 µM, compound concentration 10 uM, replicate 1
[4] = 12 h, 10 µM, compound concentration 10 uM, replicate 2
[5] = 24 h, 1 µM, compound concentration 1 uM, replicate 1
[6] = 24 h, 1 µM, compound concentration 1 uM, replicate 2
[7] = 24 h, 10 µM, compound concentration 10 uM, replicate 1
[8] = 24 h, 10 µM, compound concentration 10 uM, replicate 2
[9] = 48 h, 1 µM, compound concentration 1 uM, replicate 1
[10] = 48 h, 1 µM, compound concentration 1 uM, replicate 2
[11] = 48 h, 10 µM, compound concentration 10 uM, replicate 1
[12] = 48 h, 10 µM, compound concentration 10 uM, replicate 2

C[C@]12CC[C@@H]3c4ccc(O)cc4CC[C@H]3[C@@H]1CC[C@@H]2O [ESTRADIOL]
Population Apoptotic (%) [1]: 40% | Population Fragmented Nuclei (%) [1]: 10% | Population Healthy Nuclei (%) [1]: 45% | Population Hoechst High Intensity Objects (%) [1]: 14% | Population Membrane Permeable-Phenotype (%) [1]: 1% | Population Mitochondria Different-Phenotype (%) [1]: 72% | Population Mitotic Cells (%) [1]: 59% | Population Normal (%) [1]: 85% | Population Pyknosed Nuclei (%) [1]: 44% | Population Tubulin-Different-Phenotype (%) [1]: 41% | Population Apoptotic (%) [2]: 4% | Population Fragmented Nuclei (%) [2]: 7% | Population Healthy Nuclei (%) [2]: 42% | Population Hoechst High Intensity Objects (%) [2]: 3% | Population Membrane Permeable-Phenotype (%) [2]: 3% | Population Mitochondria Different-Phenotype (%) [2]: 10% | Population Mitotic Cells (%) [2]: 95% | Population Normal (%) [2]: 96% | Population Pyknosed Nuclei (%) [2]: 50% | Population Tubulin-Different-Phenotype (%) [2]: 11% | Population Apoptotic (%) [3]: 42% | Population Fragmented Nuclei (%) [3]: 11% | Population Hoechst High Intensity Objects (%) [3]: 15% | Population Membrane Permeable-Phenotype (%) [3]: 0% | Population Mitochondria Different-Phenotype (%) [3]: 76% | Population Mitotic Cells (%) [3]: 57% | Population Normal (%) [3]: 84% | Population Pyknosed Nuclei (%) [3]: 52% | Population Tubulin-Different-Phenotype (%) [3]: 29% | Population Apoptotic (%) [4]: 10% | Population Fragmented Nuclei (%) [4]: 5% | Population Healthy Nuclei (%) [4]: 36% | Population Hoechst High Intensity Objects (%) [4]: 5% | Population Membrane Permeable-Phenotype (%) [4]: 1% | Population Mitochondria Different-Phenotype (%) [4]: 11% | Population Mitotic Cells (%) [4]: 89% | Population Normal (%) [4]: 94% | Population Pyknosed Nuclei (%) [4]: 58% | Population Tubulin-Different-Phenotype (%) [4]: 9% | Population Apoptotic (%) [5]: 37% | Population Fragmented Nuclei (%) [5]: 12% | Population Healthy Nuclei (%) [5]: 52% | Population Hoechst High Intensity Objects (%) [5]: 16% | Population Membrane Permeable-Phenotype (%) [5]: 1% | Population Mitochondria Different-Phenotype (%) [5]: 45% | Population Mitotic Cells (%) [5]: 62% | Population Normal (%) [5]: 83% | Population Pyknosed Nuclei (%) [5]: 34% | Population Tubulin-Different-Phenotype (%) [5]: 34% | Population Apoptotic (%) [6]: 6% | Population Fragmented Nuclei (%) [6]: 3% | Population Healthy Nuclei (%) [6]: 64% | Population Hoechst High Intensity Objects (%) [6]: 3% | Population Membrane Permeable-Phenotype (%) [6]: 10% | Population Mitochondria Different-Phenotype (%) [6]: 6% | Population Mitotic Cells (%) [6]: 93% | Population Normal (%) [6]: 96% | Population Pyknosed Nuclei (%) [6]: 31% | Population Tubulin-Different-Phenotype (%) [6]: 21% | Population Apoptotic (%) [7]: 39% | Population Fragmented Nuclei (%) [7]: 11% | Population Healthy Nuclei (%) [7]: 46% | Population Hoechst High Intensity Objects (%) [7]: 16% | Population Membrane Permeable-Phenotype (%) [7]: 1% | Population Mitochondria Different-Phenotype (%) [7]: 53% | Population Mitotic Cells (%) [7]: 60% | Population Normal (%) [7]: 83% | Population Pyknosed Nuclei (%) [7]: 41% | Population Tubulin-Different-Phenotype (%) [7]: 39% | Population Apoptotic (%) [8]: 7% | Population Fragmented Nuclei (%) [8]: 5% | Population Healthy Nuclei (%) [8]: 47% | Population Hoechst High Intensity Objects (%) [8]: 5% | Population Membrane Permeable-Phenotype (%) [8]: 8% | Population Mitochondria Different-Phenotype (%) [8]: 12% | Population Mitotic Cells (%) [8]: 92% | Population Normal (%) [8]: 94% | Population Pyknosed Nuclei (%) [8]: 47% | Population Tubulin-Different-Phenotype (%) [8]: 12% | Population Apoptotic (%) [9]: 42% | Population Fragmented Nuclei (%) [9]: 15% | Population Healthy Nuclei (%) [9]: 61% | Population Hoechst High Intensity Objects (%) [9]: 13% | Population Membrane Permeable-Phenotype (%) [9]: 3% | Population Mitochondria Different-Phenotype (%) [9]: 20% | Population Mitotic Cells (%) [9]: 57% | Population Normal (%) [9]: 86% | Population Pyknosed Nuclei (%) [9]: 23% | Population Tubulin-Different-Phenotype (%) [9]: 25% | Population Apoptotic (%) [10]: 3% | Population Fragmented Nuclei (%) [10]: 5% | Population Healthy Nuclei (%) [10]: 81% | Population Hoechst High Intensity Objects (%) [10]: 3% | Population Membrane Permeable-Phenotype (%) [10]: 8% | Population Mitochondria Different-Phenotype (%) [10]: 3% | Population Mitotic Cells (%) [10]: 96% | Population Normal (%) [10]: 96% | Population Pyknosed Nuclei (%) [10]: 13% | Population Tubulin-Different-Phenotype (%) [10]: 13% | Population Apoptotic (%) [11]: 29% | Population Fragmented Nuclei (%) [11]: 16% | Population Healthy Nuclei (%) [11]: 56% | Population Hoechst High Intensity Objects (%) [11]: 11% | Population Membrane Permeable-Phenotype (%) [11]: 1% | Population Mitochondria Different-Phenotype (%) [11]: 30% | Population Mitotic Cells (%) [11]: 70% | Population Normal (%) [11]: 88% | Population Tubulin-Different-Phenotype (%) [11]: 25% | Population Apoptotic (%) [12]: 11% | Population Fragmented Nuclei (%) [12]: 3% | Population Healthy Nuclei (%) [12]: 69% | Population Hoechst High Intensity Objects (%) [12]: 4% | Population Membrane Permeable-Phenotype (%) [12]: 3% | Population Mitochondria Different-Phenotype (%) [12]: 4% | Population Mitotic Cells (%) [12]: 88% | Population Normal (%) [12]: 95% | Population Pyknosed Nuclei (%) [12]: 26% | Population Tubulin-Different-Phenotype (%) [12]: 10%
